Screens: PubChem, several laboratories
The entries come from a sample that favours hits as a whole.
CHOP inhibitor = CHOP inhibition in unfolded protein response; CHO-K1 CHOP-promoter luciferase, tunicamycin-induced, 15-18 h; 220,000 tested, 3.8% active; inhibition, % at 10 µM; AID 2732;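 active = compounds that reduced the stress-induced luciferase reporter signal by more than about 70% of percent inhibition, limit read from the data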;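 also: 0% = tunicamycin plus vehicle and 100% = wells without tunicamycin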
B2AR ag = human beta-2 adrenergic receptor agonism by FAP; AID 504454; 340,000 tested, 0.43% active; Am2.2-beta2AR cells, FAP receptor internalization, flow cytometry; response, % (concentration not given with the values);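 active = response above a set limit, near 3 SD of response in nonfluorescent compounds, cut at about 42% in these data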
Target sequence (P07550 whole entry, looked up): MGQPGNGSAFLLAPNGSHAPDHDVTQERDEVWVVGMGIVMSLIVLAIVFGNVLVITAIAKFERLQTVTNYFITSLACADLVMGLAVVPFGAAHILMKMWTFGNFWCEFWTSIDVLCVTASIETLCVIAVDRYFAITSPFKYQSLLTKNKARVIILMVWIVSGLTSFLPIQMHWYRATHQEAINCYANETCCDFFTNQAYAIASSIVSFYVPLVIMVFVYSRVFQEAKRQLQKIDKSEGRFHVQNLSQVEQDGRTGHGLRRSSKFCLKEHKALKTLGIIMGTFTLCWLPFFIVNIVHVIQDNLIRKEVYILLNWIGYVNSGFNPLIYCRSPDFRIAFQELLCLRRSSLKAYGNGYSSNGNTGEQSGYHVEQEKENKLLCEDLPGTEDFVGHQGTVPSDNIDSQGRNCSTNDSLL
XBP1 UPR activ = adaptive UPR (XBP1) activation | activation, % at 20 µM | 330,000 tested, 0.33% active | CHO-XBP1 luciferase reporter, IRE1-XBP1 UPR activation, luminescence; percent of tunicamycin response, DMSO as zero | AID 463104;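 active = versus positive control, 20 µM dose yields 30% or more activation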;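 also: 100% = tunicamycin at 10 µg/mL and 0% = DMSO only wells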
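Material: IRE1-XBP1 luciferase reporter CHO line / Quantity: one thousand reporter cells per well / Buffer or medium: F12 with 10% serum / Compound: 20 µM single concentration, DMSO 1% / Times: 6 h treatment, 37 °C / Detection: Steady-Glo luciferase glow luminescence, 10 min after reagent addition / Benchmarks: tunicamycin high, DMSO low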
UPR CHOP act = apoptotic UPR (CHOP) activation; 330,000 tested, 0.34% active; activation, % at 10 µM; AID 449763; CHO-CHOP luciferase reporter, luminescence; percent of tunicamycin response over DMSO baseline;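 active = at 10 µM dose, activation of 40% or more, normalized to positive control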;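 also: 100% = tunicamycin at 10 µg/mL and 0% = DMSO alone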
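Dosing – one dose, 10 µM in 0.5% DMSO · System – CHO-CHOP cells, stable luciferase reporter of PERK-eIF2a-CHOP signalling · Input – 500 cells/well · Control set – tunicamycin 10 µg/mL final as positive, DMSO-only wells as negative · Timing – 6 h compound treatment, 37 °C · Measure – % activation vs tunicamycin · Technique – luminescence read with Steady-Glo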
p-CIP stab down = p/CIP protein destabilization | Q05BA5 | F442A p/CIP-EGFP cells, EGFP fluorescence, 16 h | decrease of EGFP signal, % at 10 µM | 290,000 tested, 0.01% active;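 active = EGFP signal decrease of at least 30% at 10 µM or well 3 SD below plate mean, unless failing retest; inactive = the rest, including hits failing retest or dose response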
Dynein cargo inh = dynein cargo transport inhibition; 3617.4 mouse cells, GR-EGFP nuclear translocation imaging; test concentration mostly 20 µM; stimulated with dexamethasone, 1 µM; active compounds read low; z-score, hits read low; 220,000 tested, 0.47% active; AID 1381;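 active = plate z-score of nuclear minus cytoplasmic receptor signal below a set negative limit, without overly bright fluorescence or cell loss, cut at about -3.5 in these data, passing the limit was not always enough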;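 also: z-score of nuclear minus cytoplasmic ring GR-EGFP intensity difference per well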
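medium = tetracycline-free induction medium containing charcoal-stripped FBS | probe or stimulus = dexamethasone, 1.0 µM final | timing = 48 h induction, then 1 h compound, then 30 min agonist, 37 °C | detection = automated 10x imaging of fixed Hoechst-stained cells | read-out basis = nuclear versus cytoplasmic GR-EGFP signal, averaged per well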
* marks the source's active call; other numbers are inactive results; i = inactive; . = not tested or not shown.

SMILES	CHOP inhibitor	B2AR ag	XBP1 UPR activ	UPR CHOP act	p-CIP stab down	Dynein cargo inh
O=C1COc2ccc(C(=O)COC(=O)c3ncc(Cl)c(Cl)c3Cl)cc2N1	.	2.2	-2.9	-1.2	.	.
COC(=O)c1ccc(C(=O)NC(=S)Nc2ccc3nc(SC)sc3c2)cc1	72.1*	16.6	28.9	16.8	-4.1	0.614
Cc1cc(C)nc(NC(=O)/C=C/c2ccccc2Cl)n1	14.8	-7.5	2.7	5.2	1.5	-0.378
Cc1ccccc1OCC(=O)NCC(=O)OCc1ccc(Br)cc1	.	1.5	-3.2	0.1	6.1	.
COc1cc(CNCCCN2CCOCC2)cc(Cl)c1OCC(=O)NC(C)(C)C	.	-8.8	-1.1	-0.8	-12.1	.
CCC(C)c1ccccc1N1CC(C(=O)Nc2ccc(C)c(S(=O)(=O)N3CCOCC3)c2)CC1=O (stereo unspecified)	.	6.2	-4.2	1.5	.	.
CCOc1ccc2oc(C(=O)OCC(=O)NCc3ccc(OC)cc3)c(C)c2c1	.	-2.2	-0.1	-1.3	.	.
CCOC(=O)c1c(C)n(C)c2cc(-c3ccc(F)cc3)c(O)cc12	79.4*	-1.2	-0.6	1.2	-5.3	-0.658
CC(C)(C)c1ccc(C(=O)Nc2ccc(NC(=O)c3ccco3)cc2)cc1	72.8*	9.8	3.9	3.7	-20.7	-0.34
Cc1ccc(C(=O)N2[C@@H]3CN(C)C(=O)[C@@]2(Cc2ccccc2)[C@H]2C(=O)N(Cc4ccccc4)C(=O)[C@@H]32)cc1	.	-0.1	.	.	.	.
Cc1ccccc1CNC(=O)C(=O)NCC1OCCCN1S(=O)(=O)c1cccs1 (stereo unspecified)	.	-1.7	3.5	-0.9	-21.0	.
CC(c1ccco1)N(C(=O)C12CC3CC(CC(C)(C3)C1)C2)c1ccccn1 (stereo unspecified)	87.2*	3.9	-6.6	-1.2	-1.3	-0.143
CCCNC(=O)NC(=O)COC(=O)c1oc2ccc(OCC)cc2c1C	72.4*	3.1	0.3	0.6	-5.9	-0.201
Cc1ccc(C)c(CSc2nnc(-c3cccs3)n2Cc2ccco2)c1	4.4	66.7*	0.6	-1.5	-1.7	-1.18
COc1ccc(-c2cc(C(F)(F)F)n3nc(C(=O)Nc4cc(C)on4)cc3n2)cc1OC	34.3	-3.2	-3.1	0.2	-14.3	0.454
CC(=O)C1=C(O)C(=O)N(c2ccc(S(=O)(=O)Nc3nccs3)cc2)C1c1ccc(F)cc1 (stereo unspecified)	-13.1	-5.7	-2.0	-0.8	0.3	-0.86
COc1ccc(C(=O)Oc2ccc(C(=S)N3CCCC3)cc2)cc1OC	93.3*	.	-2.4	-0.3	-6.5	-0.813
Cc1ccc(S(=O)(=O)c2c(C)nn(-c3ccccc3)c2OC(=O)c2ccc(Br)o2)cc1	3.8	5.2	.	.	6.7	-0.628
O=C(O)CCCNC(=O)OCc1ccccc1	4.4	63.7*	-1.7	0.3	-1.0	-0.0403
Cn1c(=NC(=O)c2cccc([N+](=O)[O-])c2)sc2ccccc21	73.3*	-2.2	6.2	17.8	-5.7	-0.998
Cc1cccc(C(=O)N=c2sccn2C)c1[N+](=O)[O-]	.	-0.4	1.6	6.0	-7.4	.
COc1cc(C(=O)NCc2ccc(-c3nc4ccccc4o3)cc2)cc(OC)c1OC	70.9*	1.2	7.5	4.1	5.4	0.583
CCc1ccc(CCC(=O)Nc2sc(C)c(C)c2C(=O)OC)o1	83.0*	-3.9	-2.4	-0.5	9.2	-0.726
C=C(C)CNC(=S)N/N=C/C1=CCC2CC1C2(C)C (stereo unspecified)	83.7*	0.7	-4.8	-1.2	-12.7	-1.45
CCCCNC(=S)N/N=C/C1=CCC2CC1C2(C)C (stereo unspecified)	16.2	1.0	-0.2	1.1	2.5	1.85
SMILES	CHOP inhibitor	B2AR ag	XBP1 UPR activ	UPR CHOP act	p-CIP stab down	Dynein cargo inh
Cc1ccc2c(c1)/C(=N/OS(=O)(=O)c1ccccc1)CCS2	.	1.6	0.1	1.5	.	-0.178
O=C(COC(=O)C1CSC2(c3ccc(F)cc3)CCC(=O)N12)NC(=O)NC1CCCC1 (stereo unspecified)	72.9*	-6.2	-2.5	-1.2	27.8	-0.679
Cc1ccc(NCc2ccc(C)s2)cc1	.	.	8.1	3.3	-7.7	.
S=C(NCCSCc1ccc(Cl)cc1Cl)Nc1ccccc1	81.0*	15.8	-1.0	-1.7	-0.5	-0.61
Cc1cccc(C)c1NC(=O)C[N+](C)(C)C	-8.0	.	.	.	.	.
COc1cccc(/C=N/Nc2ncnc(N)c2[N+](=O)[O-])c1OC	29.9	-0.2	-4.6	-8.1	-1.2	-0.616
Cc1cccc(N2CCN(C(=O)COc3cccc4c3OC(C)(C)C4)CC2)c1C	78.9*	2.8	3.1	0.9	-5.0	-0.517
Clc1cccc(COn2c(-c3ccc(Cl)cc3Cl)nc3ncccc32)c1	74.0*	2.8	-2.2	-0.3	-14.0	0.0879
C=CCNC(=S)NNc1nc(N2CCCC2)nc(N2CCCC2)n1	.	4.7	-7.0	0.2	0.4	.
CC[C@@H](C(=O)[C@@H](C)[C@@H](O)[C@H](C)CCc1ccc(C)c(O)c1C(=O)O)[C@H]1O[C@](CC)([C@H]2CC[C@](O)(CC)[C@H](C)O2)C[C@@H]1C	.	86.0*	-3.0	12.0	-6.2	.
CCCN=C(C)c1c(-c2ccccc2)[nH]n(-c2nc3ccccc3s2)c1=O	71.9*	-12.5	6.2	2.4	-0.6	0.516
N#Cc1c([N+](=O)[O-])cc([N+](=O)[O-])cc1S(=O)(=O)Cc1ccccc1	.	93.7*	-9.2	-9.9	.	.
CCCCC(=O)Nc1cccn2ncnc12	6.9	5.1	-2.4	-1.8	0.7	0.485
COc1ccc(Cl)c(Cn2c(NCc3ccco3)nc3c2c(=O)n(C)c(=O)n3C)c1	18.8	-1.8	-4.7	1.7	-31.5	-0.0323
COc1cc(/C=N/NC(=Nc2ccc(C)cc2)c2nc3ccccc3s2)ccc1O	73.8*	-22.9	-4.8	-6.5	-4.5	-0.77
COc1ccc2[nH]c(=O)c(-c3noc(-c4ccccc4)n3)cc2c1	88.4*	-0.7	9.2	2.0	61.4	-0.534
O=c1[nH]c2ccc(Cl)cc2c(=O)n1Cc1ccco1	80.6*	-2.0	3.6	1.0	-6.2	-0.22
O=C(NNS(=O)(=O)c1cccc(Cl)c1Cl)c1cccc(S(=O)(=O)N2CCOCC2)c1	5.6	4.6	-5.5	-0.3	-11.5	0.292
ClC(Cl)c1nnc(-c2ccccc2)c(-c2c[nH]c3ccccc23)n1	80.2*	7.9	-0.8	0.6	-7.0	1.9
